STAT1 activator: STAT1 signaling activation. activation (% of control), % at 5.5 µM. NIH 3T3 STAT1-luciferase reporter, IFN-gamma, luminescence; 100% = IFN-gamma alone, no compound. AID 932. 2.6% of 200,000 active;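 active = activation above the screen-wide mean activation plus 3 SD, cut at about 130% in these data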;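 note: raw ratio to IFN-gamma control signal so 100% means no change and 0% no light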
MDM2 E3 inh: Mdm2 E3 ligase (human) inhibition | cell-based MDM2 ubiquitination luciferase reporter, 2 h; 0 = plate control, 100 = twice control, blank-subtracted | signal enhancement, % at 5 µM | Q00987 | 0.11% of 210,000 active;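 active = signal enhancement of 30% or more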;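 note: luminescence tracks abundance of the self-degrading MDM2-luciferase fusion protein; higher signal means inhibition of MDM2 E3 ligase activity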
Target sequence (Q00987 whole entry, looked up, the tested form may be a part): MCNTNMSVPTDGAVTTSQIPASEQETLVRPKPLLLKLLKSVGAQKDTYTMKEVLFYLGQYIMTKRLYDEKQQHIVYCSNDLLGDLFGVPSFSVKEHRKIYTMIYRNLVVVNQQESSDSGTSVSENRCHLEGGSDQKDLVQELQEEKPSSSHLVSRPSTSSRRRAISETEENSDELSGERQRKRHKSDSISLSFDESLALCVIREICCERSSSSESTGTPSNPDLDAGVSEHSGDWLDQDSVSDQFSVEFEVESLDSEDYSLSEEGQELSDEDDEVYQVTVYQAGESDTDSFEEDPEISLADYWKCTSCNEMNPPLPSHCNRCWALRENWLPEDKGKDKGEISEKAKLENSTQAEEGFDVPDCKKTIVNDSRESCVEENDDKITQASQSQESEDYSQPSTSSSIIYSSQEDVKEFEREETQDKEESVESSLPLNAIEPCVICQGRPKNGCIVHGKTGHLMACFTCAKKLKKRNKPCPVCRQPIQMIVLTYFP
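test system = mammalian cells stably expressing self-ubiquitinating, self-degrading MDM2 E3–luciferase fusion | quantity = 2000 cells/well | incubation = cell settling 4 h, compound treatment 2 h, both 37 °C | signal = luminescence with SteadyLite reagent, 15 min at room temperature | evaluation = % enhancement relative to plate controls after blank subtraction | benchmarks = plate controls and plate blanks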
Wee1 degr inh: blocks degradation of human Wee1 kinase. AID 1321. reporter increase, % at 5 µM. HeLa Luc-Wee1K328M stability, luciferase luminescence; 100% = proteasome inhibitor MG132 effect. 1.2% of 220,000 active. P30291;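 active = activation above the mean of all tested compounds plus 3 SD, set per screening run, cut at about 8.8% in these data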;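 note: cells exposed to compound for 20 h before luminescence read; 0% = DMSO alone and 100% = MG132 at 30 µM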
NF-kB neuron act: NF-kB expression increase, human neuronal cells | NF-kB reporter expression; active compounds read high | fold change at 12.5 µM | 1.6% of 190,000 active | AID 1239; in the data active = fold change above about 3.3
APP 5'UTR act: activates APP 5'UTR luciferase reporter; SH-SY5Y APP 5'UTR luciferase reporter, luminescence; zero percent = DMSO vehicle wells; activation, % at 2 µM; 1% of 190,000 active; AID 1276;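 active = activation above a set limit, based on mean plus 3 SD of controls, cut at about 140% in these data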
p97 ATPase inh: blocks human p97 ATPase activity; recombinant p97 ATPase, Kinase-Glo ATP luminescence, 3 h; P55072; inhibition, % at 8 µM; AID 1481; 0.42% of 220,000 active; in the data active = inhibition above about 15%;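 note: 0% = DMSO vehicle and 100% = wells lacking enzyme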
STAT1 act conf: confirmation of STAT1 signaling activators; shares compounds with STAT1 activator; NIH 3T3 STAT1-luciferase reporter, IFN-gamma potentiation, luminescence; 100% = IFN-gamma EC80 alone, no compound; 97% of 1,200 active; activation (% of control), % at 5.7 µM;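 active = activation above a set limit carried over from the earlier primary STAT1 screen, cut at about 140% in these data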;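 note: simple ratio to median IFN-gamma plus DMSO wells so 0% means no light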
NFkB act: counter-screen for STAT1 activators: NF-kappaB activation. shares compounds with STAT1 activator. HEK293T NF-kB luciferase reporter, TNF-alpha stimulated, luminescence; 100% = TNF-alpha with vehicle only. activation (% of control), % at 5.7 µM. 43% of 1,200 active;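 active = activation above the mean of solvent-only control wells plus 3 SD, set per campaign, cut at about 130% in these data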;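 note: TNF-alpha given at a submaximal dose yielding about 80% of full reporter signal; values are well signal over median control so 100% means no change and 0% no light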
STAT3 act 2: counter-screen for STAT1 activators: human STAT3 activation; AID 1316; activation (% of control), % at 5.7 µM; U3A cells STAT3-luciferase reporter, IL-6, luminescence; cells lack STAT1; 100 = IL-6 alone, no compound effect; 46% of 1,200 active; shares compounds with STAT1 activator;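 active = activation above the solvent-only control well mean plus 3 SD, set per plate batch, cut at about 110% in these data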;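 note: 0% = no luminescence and 100% = median IL-6 plus DMSO wells; higher means more STAT3 reporter activation so hits are non-selective activators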
An asterisk follows results filed as active; / = no result given. Shown are actives, neighbours in structure and some others; about 4.6% of the full set was active somewhere.

SMILES	STAT1 activator	MDM2 E3 inh	Wee1 degr inh	NF-kB neuron act	APP 5'UTR act	p97 ATPase inh	STAT1 act conf	NFkB act	STAT3 act 2
Oc1ccc(-c2csc(-c3ccccc3)n2)cc1O	151.3*	-15.8	4.5	6.34*	52.9	8.4	166.0*	109.4	105.7
O=C(/C=C/c1cccs1)N1CCN(c2ccccc2F)CC1	109.2	3.4	0.2	1.13	8.7	1.2	/	/	/
Cc1cccc(Nc2n[nH]c(C)c2[N+](=O)[O-])c1	156.2*	-3.5	7.3	3.74*	100.7	6.0	192.5*	132.0	105.7
Cc1cccc(/C=N\NC(=O)c2ccc(Cl)cc2)c1O	154.9*	-5.2	-1.3	4.33*	1.6	-3.3	160.6*	124.4	94.6
S=C(c1ccc(-c2ccc(Cl)c(Cl)c2)o1)N1CCOCC1	157.4*	-20.9	3.4	5.33*	133.5	-1.7	201.8*	143.7*	118.8*
NC(=O)C1CCN(C(=O)CN2C(=O)c3ccccc3S2(=O)=O)CC1	97.6	-14.7	-0.8	1.05	8.9	0.5	/	/	/
COc1ccc(-c2cn3cccc(C)c3n2)cc1Br	172.5*	2.2	6.5	4.8*	137.0*	0.1	191.2*	129.5	101.9
CC(C)COc1ccc(-c2cc(C(=O)NN)[nH]n2)cc1	152.9*	-4.9	-0.7	1.71	33.1	9.2	128.2	112.1	106.8
CCOC(=O)c1cc[nH]c1C	101.1	-11.3	-2.1	1.16	10.1	2.1	/	/	/
C=C(C)CNC(=O)CCc1nnc(C2(c3ccc(Cl)cc3)CCC2)o1	114.6	-0.9	2.6	2.3	22.5	0.3	/	/	/
O=C(CCc1ccccc1)Nc1cc2c(cc1Cl)OCCO2	157.5*	-21.7	4.7	2.47	81.8	7.2	181.1*	139.4*	115.2*
Cc1nonc1C1CCCN1C(=O)c1cc(COc2ccc(F)cc2F)on1 (centres undefined)	168.2*	-4.4	1.5	2.73	100.9	2.4	183.1*	136.7*	110.0
CCCCN(C)CCCNC(=O)CN1C(=O)CSc2ccc(S(=O)(=O)N3CCOCC3)cc21	102.6	-5.5	-0.9	1.25	-14.9	-4.8	/	/	/
Cc1ccc(/C=C/C(=O)N2CCCC(C)C2)cc1 (centres undefined)	167.8*	-41.8	-1.6	4.52*	125.0	-1.8	193.0*	123.9	100.8
Cn1ccc(C(=O)Nc2ccc(Br)cc2Br)n1	168.0*	-16.2	1.0	7.56*	142.7*	13.1	199.6*	124.1	101.8
CCOC(=O)C1=C(CSc2nc(-c3ccccc3)ccc2C#N)OC(N)=C(C#N)C1c1ccccc1 (centres undefined)	102.3	-12.7	0.3	1.94	75.6	-2.7	/	/	/
Cc1ccc(C)c(N2CCN(c3cnn(-c4nc5ccccc5s4)c(=O)c3Cl)CC2)c1	156.0*	-14.3	0.8	1.59	125.9	5.0	181.9*	125.7	105.2
Cc1cc(C)n(C(=O)c2c([N+](=O)[O-])cnn2C)n1	101.5	13.8	-2.1	1.31	12.9	-7.2	/	/	/
Cc1nc2cc(NC(=O)N3c4ccccc4CC3C)ccc2n1C (centres undefined)	151.2*	-39.4	0.9	4.02*	/	-2.7	217.9*	132.1	132.2*
COc1ccc(CNC(=O)c2cc(-c3ccncc3)nc3c(C)cc(C)cc23)cc1OC	104.0	-26.4	-0.8	0.81	3.1	-0.3	/	/	/
Clc1cccc(-c2nc(NCCCN3CCOCC3)c3ccccc3n2)c1	99.7	/	2.8	/	-10.7	-1.2	/	/	/
Cc1ccc(C(=O)/C=C/Nc2cccc([N+](=O)[O-])c2)o1	153.3*	-16.0	5.1	5.45*	111.5	3.8	187.4*	124.7	106.4
COc1ccc2nc(Nc3ccc4c(c3)OCO4)sc2c1	151.9*	-13.0	5.6	1.97	75.5	3.8	162.1*	127.8	100.1
Cc1ccc(/C=N/N=C/c2ccc(C)s2)s1	177.1*	-37.8	5.1	10.5*	177.9*	-3.0	238.4*	119.6	99.0
O=C(OCC(=O)N1CCCCCC1)c1ccc(Cl)c(S(=O)(=O)N2CCCC2)c1	90.2	-18.2	-2.2	0.84	5.8	3.2	/	/	/
SMILES	STAT1 activator	MDM2 E3 inh	Wee1 degr inh	NF-kB neuron act	APP 5'UTR act	p97 ATPase inh	STAT1 act conf	NFkB act	STAT3 act 2
N/C(=N\c1nc2ccccc2o1)NC(=O)c1ccccc1F	150.8*	-12.6	2.4	2.11	119.1	-2.0	161.9*	123.9	119.1*
COc1cccc(Sc2ccccc2/C=N/NC(N)=O)c1	96.3	-16.4	3.7	1.1	-65.2	2.0	/	/	/
COc1ccc2nc(Nc3nc4cc5c(cc4s3)OCO5)sc2c1	107.7	-20.3	-0.1	1.05	-10.3	0.8	/	/	/
O=C(CCc1nnc(CCCc2ccccc2)o1)NC(C1CC1)C1CC1	153.6*	-13.0	-2.6	5.82*	90.1	2.1	205.9*	145.0*	128.9*
CCOc1ccc(C(=O)Nc2ccc(Cl)cn2)cc1Cl	157.6*	-11.3	5.1	4.86*	153.0*	2.0	187.6*	136.6*	99.0
Cc1oc(-c2ccc(-c3ccccc3)cc2)nc1CN(C)C1CCOC1 (centres undefined)	165.3*	-5.8	0.4	2.34	79.2	-4.1	191.6*	144.0*	116.7*
Cc1c(C)n(Cc2ccccc2)c2ccc(C(=O)OCCN(C)C)cc12	113.0	-1.9	-3.2	1.11	5.8	-5.8	/	/	/
CCNC(=O)NC(=O)C(C)Oc1ccc(Br)cc1Br (centres undefined)	108.9	-7.0	-0.9	1.72	20.9	3.4	/	/	/
O=C(NCCc1cn2ccccc2n1)c1ccccc1F	108.2	0.2	-1.4	1.22	8.8	6.3	/	/	/
Cc1ccc2nc(-c3ccc(NC(=O)CN4C(=O)c5ccccc5C4=O)cc3)sc2c1	162.1*	-9.6	5.9	1.66	113.5	3.5	180.3*	129.9	117.9*
COc1ccc2nc(Nc3ccccc3)sc2c1	150.8*	-23.7	0.9	8.13*	111.0	-1.1	199.6*	138.1*	99.4
COCCn1c(C)cc(C(=O)COC(=O)c2cccc(O)c2)c1C	/	/	-4.1	/	/	-0.8	/	/	/
CC1(C)CN2C(=O)c3ccccc3C2(C)S1 (centres undefined)	97.2	-5.8	-1.6	1.2	-10.7	2.2	/	/	/

Screening results: PubChem, several laboratories
